Reference: paper PMC3988263 (European journal of pharmacology, 2011)

Key:
[1] = test system: mice (retention time on inverted wire grid); test: Inverted grid test of behavioral toxicity; type: in vivo, mouse
blood pressure = details: ref Dogrul et al., 2003; cited from earlier work
[2] = test system: GABAA receptor α1-null mice (tremor); test: Tremor measurement in the GABAA receptor α1-null model; type: in vivo, mouse; details: for tremor reduction compared to baseline: 20 mg/kg i.p., 30 min after drug, tail suspension
[3] = test system: cytochrome P450 (harmaline O-demethylation to harmalol); test: Harmaline O-demethylation to harmalol in mouse liver microsomes; type: in vitro ADME; details: mouse, mouse liver microsomes, pH 7.5, probe harmaline (10 µM)
[4] = test system: mouse liver microsomes (cytochrome P450, harmaline O-demethylation); test: as above; type: in vitro ADME
[5] = test system: mice (sedation/motor function); test: Horizontal wire test of behavioral toxicity; type: in vivo, mouse
[6] = test system: harmaline-induced tremor in ICR mice; test: Tremor measurement in the harmaline model; type: in vivo, mouse; details: harmaline 20 mg/kg
Procedure, shortened: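 Male ICR mice (20–24 g) sat on a motion-sensing platform; 20 min baseline, then harmaline 20 mg/kg, then test compound or saline vehicle 15 min later (time 0); 100 min recording; 5–6 mice/group. Read-out was 10–16 Hz motion power as % of 0–33 Hz power over 20–60 and 60–100 min. Reduction = 100×(1−[(DT−DB)/(mean VT−mean VB)]) versus vehicle group; repeated-measures ANOVA.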

[7] = ref Ertel and Clozel, 1997; cited from earlier work
human recombinant CYP3A4 = details: ref Bui et al., 2008; cited from earlier work
[8] = test system: high voltage calcium channels; details: at 100 µM; ref Huang et al., 2004; Li et al., 2005; cited from earlier work
pentylenetetrazol model = details: ref Handforth et al., 2010; cited from earlier work
[9] = test system: mice (sedation or ataxia); test: Gross observation in open fields; type: in vivo, mouse; details: doses below 200 mg/kg
human CYP2D6 = details: ref Bui et al., 2008; cited from earlier work
[10] = test system: CYP3A (mouse liver microsomes)
[11] = 12.5 mg/kg i.p., 20–60 min post-drug
[12] = 12.5 mg/kg i.p., 60–100 min post-drug

COc1ccc2c3c([nH]c2c1)C(C)=NCC3 [harmaline]
retention time on the wire grid compared with vehicle/vehicle controls ([1]; vehicle-pre-treated mice, harmaline 20 mg/kg s.c., test 30 min later): reduced retention times on the wire grid

COCC(=O)O[C@]1(CCN(C)CCCc2nc3ccccc3[nH]2)CCc2cc(F)ccc2[C@@H]1C(C)C [mibefradil]
dose reported to produce severe hypotension (blood pressure): 30 mg/kg | tremor reduction compared to baseline [2]: no effect on tremor | Ki at 20 min [3]: 290 nM | Ki for harmaline O-demethylation relative to NNC 55-0396 ([4]; mouse liver microsomes): less than a third that of NNC 55-0396 | maximal dose at which 6/6 mice passed the horizontal wire test ([5]; i.p., tested at 10-min intervals for 1.5 h): 20 mg/kg | dose at which 3/6 failed the horizontal wire test ([5]; mouse, in vivo, ip, 1.5 h): 30 mg/kg | tremor generation reduced compared to the vehicle group [6, 11]: 23.1 ± 3.9% | tremor generation reduced compared to the vehicle group [6, 12]: 20.8 ± 11.5% | appearance (sedation) of drug/harmaline mice ([1]; mouse, in vivo): appeared sedated | retention on the inverted grid compared with vehicle/harmaline mice ([1]; mouse, in vivo): worse retention | crossing of the blood–brain-barrier [7]: does not cross the blood–brain-barrier

CC(C)[C@H]1c2ccc(F)cc2CC[C@@]1(CCN(C)CCCc1nc2ccccc2[nH]1)OC(=O)C1CC1.Cl.Cl [NNC 55-0396, (1S,2S)-2-(2-(N-[(3-benzimidazol-2-yl)propyl]-N-methylamino)ethyl)-6-fluoro-1,2,3,4-tetrahydro-1-isopropyl-2-naphtyl cyclopropanecarboxylate dihydrochloride]
fold higher Ki than mibefradil (human recombinant CYP3A4): 9 fold | tremor reduction compared to baseline [2]: 49.2% | effect on the tremor motion power peak ([2]; 40 mg/kg i.p., individual α1-null mouse, retest 30 min later): suppressed the tremor motion power peak | Ki [4]: 950 nM | Ki for harmaline O-demethylation relative to mibefradil [4]: approximately three-fold higher | O-demethylation of harmaline, percentage of normal (mean ± S.D.) ([4]; drug 100 nM, 10 µM harmaline, mouse liver microsomes): 103.7 ± 12.8% | O-demethylation of harmaline, percent of normal (mean ± S.D.) ([4]; drug 10 µM, 10 µM harmaline, mouse liver microsomes): 46.6 ± 5.3% | dose at which 3/6 failed the horizontal wire test ([5]; mouse, in vivo, ip): 300 mg/kg | maximal dose at which 6/6 mice passed the horizontal wire test ([5]; mouse, in vivo, ip): 200 mg/kg | effect against high voltage calcium channels [8]: no effect | tremor generation reduced compared to the vehicle group [6, 11]: 48.5 ± 12.4% | tremor generation reduced compared to the vehicle group [6, 12]: 48.9 ± 13.6% | tremor generation reduced compared to the vehicle group ([6]; 20 mg/kg i.p., 20–60 min post-drug): 73.6 ± 20.1% | tremor generation reduced compared to the vehicle group ([6]; 20 mg/kg i.p., 60–100 min post-drug): 85.1 ± 29.1% | anti-seizure efficacy (pentylenetetrazol model): anti-seizure efficacy | appearance (sedation) of drug/harmaline mice ([1]; drug 20 mg/kg i.p. then harmaline 20 mg/kg s.c.): did not appear sedated | retention on the inverted grid compared with vehicle/harmaline mice ([1]; mouse, in vivo): better than vehicle/harmaline mice | gross observations in open fields: sedation or ataxia [9]: did not reveal sedation or ataxia | Ki for human CYP2D6 relative to mibefradil (human CYP2D6): one-fourth that of mibefradil | Ki [10]: 710 nM | Ki for testosterone 6-β-hydroxylation relative to mibefradil [10]: over five-fold higher
